Measurements: ChEMBL document CHEMBL1121870, “Potential radiosensitizing agents. 2. Synthesis and biological activity of derivatives of dinitroimidazole with oxiranes” (1981)

Legend:
Assay type in all cases: functional
[1] = Radiosensitizing effectivity evaluated as its ability to sensitize hypoxic Chinese hamster cells (V-79) towards ionizing radiation at 1 mM
In short: (§1)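 Asynchronous V-79 monolayers in MEM with 15% fetal calf serum were exposed to drug at the maximum nontoxic level (1 mM or less). Cultures were made hypoxic by flushing with 95% N2/5% CO2 and irradiated at 400–3000 rad. Full survival curves were obtained, and the enhancement ratio was calculated as D0 of hypoxic controls divided by D0 of hypoxic drug-treated cells.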

[2] = tested on: Cricetinae gen. sp.; test: Concentration needed to achieve 50% kill of chinese hamster cells under oxygenated conditions on exposure for 2 hours; conditions: in Cricetulus griseus, read-out: ED50 (the source's name)
In short: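 V-79 Chinese hamster monolayers in MEM with 15% fetal calf serum; ~200 cells plated, attached 2 h, then exposed to a range of drug concentrations for 2 h at 37 °C in air. Drug medium was replaced with fresh medium and cells incubated 6 days at 37 °C in 95% air/5% CO2. Colony formation was scored and the concentration giving 50% kill determined.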

[3] = Radiosensitizing effectivity evaluated as its ability to sensitize hypoxic Chinese hamster cells (V-79) towards ionizing radiation at 0.1 mM; in short: as §1
[4] = Radiosensitizing effectivity evaluated as its ability to sensitize hypoxic Chinese hamster cells (V-79) towards ionizing radiation at 0.5 mM; in short: as §1
[5] = Radiosensitizing effectivity evaluated as its ability to sensitize hypoxic Chinese hamster cells (V-79) towards ionizing radiation at 0.25 mM; in short: as §1

| SMILES | Enhancement ratio [1] | EC50 [2] [µM] | Enhancement ratio [3] | Enhancement ratio [4] | Enhancement ratio [5] |
| --- | --- | --- | --- | --- | --- |
| O=[N+]([O-])c1cn2c(n1)OC(CO)C2 (centres undefined) | 1 | 2800 |  |  |  |
| CC1Cn2cc([N+](=O)[O-])nc2O1 (centres undefined) |  | 1500 | 1.2 |  |  |
| COCC(O)Cn1cc([N+](=O)[O-])nc1[N+](=O)[O-] (centres undefined) |  | 2200 | 1.8 | 2.1 |  |
| O=[N+]([O-])c1cnc2n1CCO2 |  | 1000 |  |  | 1.6 |
| COCC1Cn2cc([N+](=O)[O-])nc2O1 (centres undefined) |  | 1500 | 1.1 |  |  |
| COCC1Cn2c([N+](=O)[O-])cnc2O1 (centres undefined) | 1 | 680 |  |  |  |
| O=[N+]([O-])c1cnc2n1CC(CCl)O2 (centres undefined) |  | 610 |  | 1.1 |  |
| CC1Cn2c([N+](=O)[O-])cnc2O1 (centres undefined) |  | 620 |  | 1.1 |  |
| O=[N+]([O-])c1cn2c(n1)OC(CCl)C2 (centres undefined) |  | 1300 | 1.1 |  |  |
